Data as given in publication PMC4752335 (European journal of medicinal chemistry, 2015).

Assays:
rat brain FAAH = biological target: T1, rat brain FAAH (Rattus norvegicus, UniProt P97612); test: In vitro rat FAAH radiometric assay; type: biochemical
T1 sequence (P97612 1-579): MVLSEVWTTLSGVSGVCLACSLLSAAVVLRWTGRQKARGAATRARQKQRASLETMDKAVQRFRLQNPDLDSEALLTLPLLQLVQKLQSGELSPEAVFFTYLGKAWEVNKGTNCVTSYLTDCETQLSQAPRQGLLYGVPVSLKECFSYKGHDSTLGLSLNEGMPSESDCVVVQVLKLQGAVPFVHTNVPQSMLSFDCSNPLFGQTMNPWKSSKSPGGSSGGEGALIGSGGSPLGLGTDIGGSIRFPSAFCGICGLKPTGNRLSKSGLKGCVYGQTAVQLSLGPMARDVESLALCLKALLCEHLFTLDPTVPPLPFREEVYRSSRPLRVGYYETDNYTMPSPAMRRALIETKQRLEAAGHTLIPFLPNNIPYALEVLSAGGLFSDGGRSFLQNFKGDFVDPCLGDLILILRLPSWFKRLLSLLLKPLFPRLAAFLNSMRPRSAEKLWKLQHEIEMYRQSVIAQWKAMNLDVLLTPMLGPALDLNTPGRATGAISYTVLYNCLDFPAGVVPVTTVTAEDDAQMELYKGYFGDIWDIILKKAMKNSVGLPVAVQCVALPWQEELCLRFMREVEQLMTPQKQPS

ovine COX-1 = biological target: T2, ovine COX-1 (Ovis aries, UniProt P05979); test: In vitro COX assay; type: biochemical; conditions: for increase in potency toward COX-1: compared to 10a; for decrease in potency toward COX-1: compared to 10r
T2 sequence (P05979 25-600): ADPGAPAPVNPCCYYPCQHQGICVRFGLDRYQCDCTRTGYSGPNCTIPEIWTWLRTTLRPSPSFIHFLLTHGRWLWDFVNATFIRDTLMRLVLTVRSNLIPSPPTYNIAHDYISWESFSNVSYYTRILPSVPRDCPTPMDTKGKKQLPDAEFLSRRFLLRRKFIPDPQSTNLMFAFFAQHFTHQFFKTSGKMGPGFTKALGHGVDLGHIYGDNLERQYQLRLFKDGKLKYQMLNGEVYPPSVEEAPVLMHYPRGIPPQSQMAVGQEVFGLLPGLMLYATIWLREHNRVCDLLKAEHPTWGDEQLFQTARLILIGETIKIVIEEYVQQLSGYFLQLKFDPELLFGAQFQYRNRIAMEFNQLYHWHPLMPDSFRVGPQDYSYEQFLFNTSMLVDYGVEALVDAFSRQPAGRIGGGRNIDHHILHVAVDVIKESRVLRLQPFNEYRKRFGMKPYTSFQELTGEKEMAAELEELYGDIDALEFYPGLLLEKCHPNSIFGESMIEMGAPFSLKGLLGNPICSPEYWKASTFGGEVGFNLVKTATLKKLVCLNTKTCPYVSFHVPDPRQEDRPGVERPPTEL

FAAH and COX = conditions: mice; cited from earlier work
[1] = test system: panel of >90 biologically relevant receptors, enzymes and ion channels; conditions: cited from earlier work
mouse models of IBD = conditions: cited from earlier work
human recombinant COX-2 = biological target: T3, human recombinant COX-2 (Homo sapiens, UniProt P35354); test: In vitro COX assay; type: biochemical; conditions: compared to 10r
T3 sequence (P35354 18-604): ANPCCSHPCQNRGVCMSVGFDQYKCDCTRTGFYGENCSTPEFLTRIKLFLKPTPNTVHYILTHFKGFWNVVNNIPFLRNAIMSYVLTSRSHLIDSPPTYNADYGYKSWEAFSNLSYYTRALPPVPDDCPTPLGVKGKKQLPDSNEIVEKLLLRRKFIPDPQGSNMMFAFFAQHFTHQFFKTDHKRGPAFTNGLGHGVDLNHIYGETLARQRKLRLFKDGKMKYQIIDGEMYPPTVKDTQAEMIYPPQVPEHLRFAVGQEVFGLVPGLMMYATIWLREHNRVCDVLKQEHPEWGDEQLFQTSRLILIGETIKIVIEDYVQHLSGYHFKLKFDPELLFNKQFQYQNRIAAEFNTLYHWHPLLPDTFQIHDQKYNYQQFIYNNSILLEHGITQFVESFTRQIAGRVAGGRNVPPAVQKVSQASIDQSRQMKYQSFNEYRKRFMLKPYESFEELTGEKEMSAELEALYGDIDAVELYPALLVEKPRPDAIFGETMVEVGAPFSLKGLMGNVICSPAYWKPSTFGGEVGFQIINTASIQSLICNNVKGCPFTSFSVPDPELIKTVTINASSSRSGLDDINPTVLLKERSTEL

[2] = test system: COX products (6-keto-PGF1α, TXB2) and FAAH substrate OEA in plasma; type: in vivo; conditions: mice, 1 mg/kg intravenous, 1 h, vs vehicle
Procedure, shortened: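 Mice, randomised in groups of 6 and handled blind, were decapitated under anaesthesia 1 h after a 1 mg/kg intravenous dose. Heparinised cardiac blood (0.3 mL) was spun at 2000×g for 30 min to give plasma. OEA was extracted with cold acetone containing [²H₄]-OEA and quantified by LC/MS (MRM) against a 1 nM–10 µM calibration curve. 6-keto-PGF1α and […] were measured by ELISA kit. Values are mean ± s.e.m. (n=6), compared with vehicle by two-tailed Student's t test.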

[3] = test system: panel of >90 biologically relevant receptors, enzymes and ion channels; test: Off-target panel of >90 biologically relevant targets; conditions: Table S1

## CC(C(=O)O)c1ccc(-c2cccc(OC(=O)NC3CCC3)c2)c(F)c1 (racemic) [Compound 10c, (±)-2-[4-[3-(cyclobutylcarbamoyloxy)phenyl]-3-fluoro-phenyl]propanoic acid]
Rat brain FAAH; compared to 10a
  loss in potency against FAAH: 10 fold
Ovine COX-1
  increase in potency toward COX-1: 10 fold

## CC(C(=O)O)c1ccc(-c2cccc(OC(=O)NCC3CCCCC3)c2)c(F)c1 (racemic) [Compound 10e, (±)-2-[4-[3-(cyclohexylmethylcarbamoyloxy)phenyl]-3-fluoro-phenyl]propanoic acid]
Rat brain FAAH; compared to 10a
  increase in potency toward FAAH: 23 fold
Ovine COX-1
  increase in potency toward COX-1: 10 fold

## CC(C(=O)O)c1ccc(-c2cccc(OC(=O)NCCC3CCCCC3)c2)c(F)c1 (racemic) [Compound 10f, (±)-2-[4-[3-(2-cyclohexylethylcarbamoyloxy)phenyl]-3-fluoro-phenyl]propanoic acid]
Rat brain FAAH; compared to 10a
  increase in potency toward FAAH: 400 fold
Ovine COX-1
  increase in potency toward COX-1: 50 fold

## CC(C(=O)O)c1ccc(-c2cccc(OC(=O)NCc3ccccc3)c2)c(F)c1 (racemic) [Compound 10j, (±)-2-[4-[3-(benzylcarbamoyloxy)phenyl]-3-fluoro-phenyl]propanoic acid]
Rat brain FAAH; compared to 10i
  increase in potency toward FAAH: 10 fold

## CCCCCCNC(=O)Oc1cccc(-c2ccc(C(C)C(=O)O)cc2F)c1 (racemic) [Compound 10r, (±)-2-[3-fluoro-4-[3-(hexylcarbamoyloxy)phenyl]phenyl]propanoic acid]
FAAH and COX
  engagement of intended targets after oral administration: effectively engages its intended targets
[1]
  off-target activities on a panel of >90 biologically relevant targets: no off-target activities
Mouse models of IBD
  anti-inflammatory effects in mouse models of IBD: profound anti-inflammatory effects
Mouse models of IBD; mouse
  COX-dependent gastric toxicity: without causing COX-dependent gastric toxicity

## CCCCCCNC(=O)Oc1cccc(-c2ccc(C(C)CO)cc2F)c1 (racemic) [Compound 12, (±)-[3-[2-fluoro-4-(2-hydroxy-1-methyl-ethyl)phenyl]phenyl] N-hexylcarbamate]
Rat brain FAAH; compared to 10r
  increase in potency toward FAAH: 10 fold
Ovine COX-1
  decrease in potency toward COX-1: 100 fold

## CCCCCCNC(=O)Oc1ccccc1-c1ccc(C(C)C(=O)O)cc1F (racemic) [Compound 15a, (±)-2-[3-fluoro-4-[2-(hexylcarbamoyloxy)phenyl]phenyl]propanoic acid]
Rat brain FAAH; compared to 10r
  decrease in potency toward FAAH: 70 fold
Ovine COX-1
  decrease in potency toward COX-1: 60 fold

## CCCCCCNC(=O)Oc1cccc(-c2ccc(C(C)C(=O)O)cc2C(F)(F)F)c1 (racemic) [Compound 29c, (±)-2-[4-[3-(hexylcarbamoyloxy)phenyl]-3-(trifluoromethyl)phenyl]propanoic acid]
Rat brain FAAH; compared to 10r
  increase in potency toward FAAH: 6 fold
Human recombinant COX-2
  increase in potency toward COX-2: 2 fold

## CCCCCCNC(=O)Oc1cccc(-c2ccc(C(C)C(=O)O)cc2)c1 (racemic) [Compound 29e, (±)-2-[4-[3-(hexylcarbamoyloxy)phenyl]phenyl]propanoic acid]
Rat brain FAAH; compared to 10r
  increase in potency toward FAAH: 10 fold

## CCCCCCNC(=O)Oc1cccc(-c2ccc([C@H](C)C(=O)O)cc2F)c1 [(+)-10r, (+)-2-[3-fluoro-4-[3-(hexylcarbamoyloxy)phenyl]phenyl]propanoic acid]
[2]
  plasma level of 6-keto-PGF1α (stable metabolite of prostacyclin): lowered
  plasma level of TXB2 (stable metabolite of TXA2): lowered
  plasma level of the FAAH substrate OEA: increased
[3]
  off-target activities on a panel of >90 biologically relevant receptors, enzymes (including NAAA) and ion channels: no off-target activities

## CCCCCCNC(=O)Oc1cccc(-c2ccc(CC(=O)O)cc2F)c1 [Compound 18b, 2-[3-fluoro-4-[3-(hexylcarbamoyloxy)phenyl]phenyl]acetic acid]
Rat brain FAAH; compared to 10r
  decrease in potency toward FAAH: 2 fold
Ovine COX-1
  decrease in potency toward COX-1: 180 fold

## CCCCCCNC(=O)Oc1cccc(-c2ccc(C(=O)O)cc2F)c1 [Compound 21c, 3-fluoro-4-[3-(hexylcarbamoyloxy)phenyl]benzoic acid]
Rat brain FAAH; compared to 10r
  decrease in potency toward FAAH: 3 fold
